Assay results from different studies.
Protocols differ between the studies behind these lines.
INSR: Insulin receptor (INSR, Homo sapiens, UniProt P06213)
INSR phosphorylated: Insulin receptor, phosphorylated (INSR, Homo sapiens, UniProt P06213)

| SMILES | target | read-out | action | method | tested at | endpoint | value |
| --- | --- | --- | --- | --- | --- | --- | --- |
| O=C(NS(=O)(=O)c1ccc(NCC2CCOCC2)c([N+](=O)[O-])c1)c1ccc(N2CCN(Cc3ccc(C(F)(F)F)cc3-c3ccc(Cl)cc3)CC2)cc1Oc1cnc2[nH]ccc2c1 | INSR | cell-free assay | – | competition with immobilised ligand | 1 µM | remaining binding | 89% |
| Cc1ccc(NC(=O)c2ccc(C)c(C(F)(F)F)c2)cc1C#Cc1nn(C2CCC(O)CC2)c2ncnc(N)c12 (centres unmarked) | INSR | cell-free assay | – | – | 10 µM | remaining signal | 97% |
| COc1cc2c(Nc3ccc(Br)cc3F)ncnc2cc1OCC1CCN(C)CC1 | INSR | cell-free assay | – | – | 0.5 µM | remaining signal | 102% |
| COc1cc2ncnc(Nc3ccc(Oc4ccccc4)c(C)c3C)c2cc1OC | INSR | enzyme activity | inhibitor | – | 1 µM | inhibition | 5% |
| C[C@@H]1CN(c2cc(-c3nn(C)c4ccc(OC5(C)CC5)cc34)ncn2)C[C@H](C)O1 | INSR | cell-free assay | – | competition with immobilised ligand | 1 µM | remaining binding | 100% |
| CN1CC(Oc2cnc(C#N)cc2-c2ccn3nc(NC(=O)C4CC4)cc3c2)C1 | INSR phosphorylated | enzyme activity | inhibitor | – | 1 µM | inhibition | 1% |
| N#CCCc1ccc2c(c1)-c1[nH]c3ccc([N+](=O)[O-])cc3c1CC(=O)N2 | INSR | cell-free assay | – | – | 0.5 µM | remaining signal | 94.1% |
| O=C1CCc2cc(Nc3cc(OC4CCOCC4)c([N+](=O)[O-])cc3Cl)ccc2N1 | INSR | cell-free assay | – | competition with immobilised ligand | 1 µM | remaining binding | 93% |
| CNCc1ccc(-c2cc(-c3nc(-c4ccc(S(=O)(=O)C(C)C)cc4)cnc3N)on2)cc1 | INSR | enzyme activity | inhibitor | – | 2 µM | inhibition | 0% |
| CS(=O)(=O)Nc1cccc(-c2csc(NC(=O)CSc3nc4nccnc4c(=O)n3CCc3ccccc3)n2)c1 | INSR | enzyme activity | inhibitor | – | 10 µM | inhibition | 1% |
| Cc1ccc(C(=O)NCc2ccsc2)cc1C#Cc1cn(C(C)C)c2ncnc(N)c12 | INSR | enzyme activity | inhibitor | – | 1 µM | activity vs control | 82% |
| C[C@H](NC(=O)c1cnc2n1[C@](C)(Cc1ccc(C#N)cc1)C(=O)N2c1cc(Cl)c(F)c(Cl)c1)C(=O)NC1(c2ccccn2)CC1 | INSR | cell-free assay | – | competition with immobilised ligand | 1 µM | remaining binding | 100% |
| CSc1nc(C)c(-c2ccnc(Nc3ccc(N4CCOCC4)cc3)c2)[nH]1 | INSR | cell-free assay | inhibitor | – | 10 µM | inhibition | -1.8% |
| CCC(=N\O)/C(C)=C/c1ccc(F)cc1 | INSR | cell-free assay | – | competition with immobilised ligand | 1 µM | remaining binding | 100% |
| Cc1ccc(C(=O)Nc2ccc(CN3CCN(C)CC3)c(C(F)(F)F)c2)cc1C#Cc1cnc2cccnn12 | INSR | cell-free assay | – | – | 23.5 nM | remaining signal | 85% |
| O=C(NCc1ncc(C(F)(F)F)cc1Cl)c1ccc2c(c1)C1(CCS(=O)(=O)CC1)[C@@H](C1CC1)N2S(=O)(=O)c1ccc(F)cc1 | INSR | cell-free assay | – | competition with immobilised ligand | 1 µM | remaining binding | 100% |
| CN(C)C1CCN(CC#Cc2nn(C3CCCC3)c3nc(NCc4ccccc4)ncc23)C1 (centres unmarked) | INSR | enzyme activity | inhibitor | FRET | 0.1 µM | inhibition | 7% |
| CC(C)c1ccc(NC(=O)c2cccs2)c(-c2nc3ccccc3[nH]c2=O)c1 | INSR | enzyme activity | inhibitor | – | 1 µM | activity vs control | 91% |
| CNc1cccc2cc(C(=O)Nc3ccc(C(=O)O)cc3)c(=O)[nH]c12 | INSR | enzyme activity | inhibitor | – | 10 µM | inhibition | 5.2% |
| Cc1cc(NC(=O)c2cccc3cc(-c4cccc5[nH]nc(N)c45)ccc23)ccc1F | INSR phosphorylated | enzyme activity | inhibitor | – | 0.1 µM | activity vs control | 91% |
| CCCS(=O)(=O)Nc1ccc(F)c(C(=O)c2c[nH]c3ncc(-c4ccc(Cl)cc4)cc23)c1F | INSR | enzyme activity | inhibitor | – | 1 µM | inhibition | < 10% |
| Cc1nc(C2CCN(C(=O)c3ccc(OC(F)(F)F)cc3N)CC2)c2ncc(N3CCN(C)CC3)cc2n1 | INSR | cell-free assay | – | competition with immobilised ligand | 1 µM | remaining binding | 93% |
| Cc1ccc(Nc2nccc(N(C)c3ccc4c(C)n(C)nc4c3)n2)cc1S(N)(=O)=O | INSR | enzyme activity | inhibitor | – | 0.3 µM | inhibition | 6% |
